Calls of active or inactive are those of the source. No cut-off for these calls is given here.
How the values were obtained:
[1] = target: T1, Muscarinic acetylcholine receptor M1 (Homo sapiens) (UniProt P11229); test: Agonist activity at human muscarinic M1 receptor expressed in CHO cells assessed as inflection point for increase of EC20 of acetylcholine-induced calcium mobilization by FLIPR assay; assay type: functional, cell-based
T1 sequence (whole entry): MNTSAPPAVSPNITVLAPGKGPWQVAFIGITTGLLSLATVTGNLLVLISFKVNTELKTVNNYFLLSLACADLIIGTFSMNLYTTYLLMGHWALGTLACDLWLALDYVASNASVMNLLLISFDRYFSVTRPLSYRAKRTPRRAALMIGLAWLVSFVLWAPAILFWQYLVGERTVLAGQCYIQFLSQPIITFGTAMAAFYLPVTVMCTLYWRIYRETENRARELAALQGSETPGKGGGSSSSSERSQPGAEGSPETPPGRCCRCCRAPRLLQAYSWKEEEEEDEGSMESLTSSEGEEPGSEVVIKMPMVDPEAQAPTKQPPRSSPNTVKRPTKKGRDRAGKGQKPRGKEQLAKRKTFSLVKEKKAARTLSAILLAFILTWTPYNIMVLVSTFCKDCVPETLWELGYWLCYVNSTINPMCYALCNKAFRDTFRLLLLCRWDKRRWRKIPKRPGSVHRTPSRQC
Outline: (§1)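 Potency given as inflection point (IP); percent max is the response to compound plus EC20 acetylcholine relative to the maximal acetylcholine effect. Values averaged from at least two experiments; interassay variability ±30% for IP.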

[2] = target: T1, Muscarinic acetylcholine receptor M1 (Homo sapiens); test: Agonist activity at human muscarinic M1 receptor expressed in CHO cells assessed as increase in EC20 of concentration acetylcholine-induced calcium mobilization by FLIPR assay relative to acetylcholine; assay type: functional, cell-based; outline: as §1
Plasma = test: Drug levell in Sprague-Dawley rat plasma at 10 mg/kg, po; conditions: read-out: Cp, in vivo
[3] = Apparent permeability of the compound; conditions: not told
Cerebrospinal fluid = test: Drug level in Sprague-Dawley rat CSF at 10 mg/kg, po; conditions: read-out: Drug uptake, in vivo
Brain = test: Drug level in Sprague-Dawley rat brain at 10 mg/kg, po; conditions: read-out: Drug uptake, in vivo
[4] = Ratio of drug levell in brain to plasma in Sprague-Dawley rat at 10 mg/kg, po
Mus musculus = test: Inhibition of scopolamine-induced memory impairment in ip dosed mouse relative to control; assay type: functional, organism-based
Outline: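 Mouse contextual fear conditioning (episodic memory model): scopolamine given before exposure to a novel environment to block the new association. Test compound dosed ip at three doses; reversal judged against scopolamine-alone mice. Plasma levels sampled at the 3 mpk dose.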

## O=C(O)c1cn(Cc2ccc(-c3ccc(Cl)cc3)cc2)c2c(c1=O)C(O)CCC2 (stereo not drawn)
[1]
  Activity: 340 nM

## COc1ccc(-c2ccc(Cn3cc(C(=O)O)c(=O)c4c3CCCC4O)cc2)cn1 (stereo not drawn)
[1]
  Activity: 320 nM

## COC1CCCc2c1c(=O)c(C(=O)O)cn2Cc1ccc(-c2ccccc2)cc1 (stereo not drawn)
[1]
  Activity: 1100 nM
[2]
  Activity: 90%

## O=C(O)c1cn(Cc2ccc(-n3ccnc3)cc2)c2c(c1=O)C(O)CCC2 (stereo not drawn)
[1]
  Activity: 2500 nM

## O=C(O)c1cn(Cc2ccc(-c3ccccc3)cc2)c2c(c1=O)CCCC2O (stereo not drawn)
[1]
  Activity: 8190 nM
[2]
  Activity: 59%

## O=C(O)c1cn(Cc2ccc(-c3ccccc3Cl)cc2)c2c(c1=O)C(O)CCC2 (stereo not drawn)
[1]
  Activity: 1400 nM

## Cn1cc(-c2ccc(Cn3cc(C(=O)O)c(=O)c4c3CCCC4O)cc2)cn1 (stereo not drawn)
[1]
  Activity: 908 nM
Plasma
  concentration: 26700 nM
[3]
  Papp: 19 ×10⁻⁶ cm/s
Cerebrospinal fluid
  concentration: 110 nM
Brain
  concentration: 368 nM
[4]
  Kp: 0.01

## O=C(O)c1cn(Cc2ccc(-c3ccccc3)cc2)c2c(c1=O)CCC2
[1]
  Activity: 810 nM
[2]
  Activity: 99%

## O=C(O)c1cn(Cc2ccc(-c3ccccc3)cc2)c2c(c1=O)CCCC2
[1]
  Activity: 751 nM
[2]
  Activity: 91%

## O=C(O)c1cn(Cc2ccc(-c3ccccc3)cc2)c2c(c1=O)CCCC2=O
[1]
  Activity: 4890 nM
[2]
  Activity: 70%

## COc1ccc(-c2ccc(Cn3cc(C(=O)O)c(=O)c4c3CCCC4O)cc2)cc1 (stereo not drawn)
[1]
  Activity: 1390 nM

## COc1ccccc1-c1ccc(Cn2cc(C(=O)O)c(=O)c3c2CCCC3O)cc1 (stereo not drawn)
[1]
  Activity: 3100 nM

## O=C(O)c1cn(Cc2ccc(-c3ccoc3)cc2)c2c(c1=O)C(O)CCC2 (stereo not drawn)
[1]
  Activity: 750 nM

## O=C(O)c1cn(Cc2ccc(-c3ccc(F)nc3)cc2)c2c(c1=O)C(O)CCC2 (stereo not drawn)
[1]
  Activity: 14800 nM

## O=C(O)c1cn(Cc2ccc(-c3cccc(Cl)c3)cc2)c2c(c1=O)C(O)CCC2 (stereo not drawn)
[1]
  Activity: 340 nM

## Nc1cccc(-c2ccc(Cn3cc(C(=O)O)c(=O)c4c3CCCC4O)nc2)c1 (stereo not drawn)
[1]
  Activity: 420 nM

## COc1cccc(-c2ccc(Cn3cc(C(=O)O)c(=O)c4c3CCCC4O)cc2)c1 (stereo not drawn)
[1]
  Activity: 410 nM

## O=C(O)c1cn(Cc2ccc(-c3ccccc3)cc2)c2c(c1=O)C(O)CCC2 (stereo not drawn)
[2]
  Activity: 99%
Mus musculus
  inhibition: Active

## O=C(O)c1cn(Cc2ccc(-c3ccc(F)cc3)cn2)c2c(c1=O)C(O)CCC2 (stereo not drawn)
[1]
  Activity: 1100 nM

## CN(C)c1ccc(-c2ccc(Cn3cc(C(=O)O)c(=O)c4c3CCCC4O)cc2)cn1 (stereo not drawn)
[1]
  Activity: 1100 nM

## O=C(O)c1cn(Cc2ccc(-c3ccccc3)cc2)c2c(c1=O)C(=O)CCC2
[1]
  Activity: 800 nM
[2]
  Activity: 94%

## O=C(O)c1cn(Cc2ccc(-n3cccn3)cc2)c2c(c1=O)C(O)CCC2 (stereo not drawn)
[1]
  Activity: 1370 nM

## O=C(O)c1cn(Cc2ccc(-c3ccsc3)cc2)c2c(c1=O)C(O)CCC2 (stereo not drawn)
[1]
  Activity: 2640 nM

## O=C(O)c1cn(Cc2ccc(-c3ccccc3)cc2)c2ccccc2c1=O
[1]
  Activity: 212 nM
[2]
  Activity: 92%

## Nc1ccc(-c2ccc(Cn3cc(C(=O)O)c(=O)c4c3CCCC4O)cc2)cn1 (stereo not drawn)
[1]
  Activity: 2420 nM

— ChEMBL document CHEMBL1156223, “Hydroxy cycloalkyl fused pyridone carboxylic acid M(1) positive allosteric modulators” (Bioorg Med Chem Lett, 2010)
